Molecules are shown by their SMILES. pIC50: −log10 of the molar value. The source made the active and inactive calls. The rule behind the calls is not given here. Where only a bound is given, the exact number is not on record here.

The values that follow come from ChEMBL document CHEMBL3779799, “Antifibrotic and anticancer action of 5-ene amino/iminothiazolidinones” (Eur J Med Chem, 2016).

The test system of series [1] is HFL1. The series is described as follows: Antifibrotic activity in HFL1 cells assessed as inhibition of cell viability after 48 hrs by sulforhodamine B assay. As to conditions: Homo sapiens, HFL1, 48 h. In kind it is functional, cell-based. The procedure, abridged:
(§1)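 HFL-1 human fetal lung fibroblasts (DMEM, 10% FCS, passages 14–18) seeded at 8000 cells/well, attached overnight, then exposed to a range of concentrations for 48 h in triplicate. Cells were fixed with TCA and stained with 0.4% SRB, bound dye was solubilized in Tris, and OD was read at 570 nm relative to control.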

Series [2] has as its system HFL1. The series is described as follows: Antifibrotic activity in HFL1 cells assessed as reduction in maximum rate of cell proliferation after 150 hrs by xCelligence analysis. The series is classed as functional, cell-based. As to conditions: Homo sapiens. The procedure, abridged:
(§2)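 HFL-1 cells were seeded at 20,000/well and monitored by real-time impedance (xCelligence). Compound or DMSO vehicle was added at ~30 h, once attachment was maximal, and cells were followed for another 150 h. P150 was taken as the signal difference between 30 h and 180 h; Pdot was the maximum slope of the curve.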

A short description of series [3]: Antioxidant activity assessed as inhibition of superoxide anion generation measured for 3 mins by nitro blue tetrazolium assay. In kind it is physicochemical. As to conditions: for Emax: 0.05 h. The procedure, abridged: (§3)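 Cell-free superoxide generated by xanthine (1 mM) and xanthine oxidase (0.11 U/mL), with NBT (50 µM) as detector. Compounds in DMSO were tested up to 10 µM, with DMSO held at 0.1%. NBT reduction rate (dA560/dt) was read spectrophotometrically over 3 min from the linear part.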

The test system of series [4] is HFL1. Nature of the series: Antifibrotic activity in HFL1 cells assessed as reduction in cell proliferation after 150 hrs by xCelligence analysis. As to conditions: Homo sapiens.
The subject of series [5] is HFL1. Nature of the series: Antifibrotic activity in HFL1 cells assessed as inhibition of cell viability at >1 uM after 48 hrs by sulforhodamine B assay relative to control. The series is classed as functional. As to conditions: Homo sapiens, HFL1, 48 h. The procedure, abridged:
as §1

Series [6] is described as follows: Antioxidant activity assessed as inhibition of superoxide anion generation upto 10 uM measured for 3 mins by nitro blue tetrazolium assay. As to conditions: 0.05 h. In kind it is physicochemical. The procedure, abridged: as §3
The subject of series [7] is HFL1. Nature of the series: Antifibrotic activity in HFL1 cells assessed as reduction in cell proliferation at 0.1 to 1 uM after 150 hrs by xCelligence analysis. The series is classed as functional, cell-based. The settings on record: Homo sapiens. In a few lines:
as §2

The nature of series [8]: Cytotoxicity against human SNB75 cells assessed as cell growth at 10^-5 M after 48 hrs by sulforhodamine B assay relative to control. In kind it is functional. As to conditions: SNB-75, 48 h, read-out: Activity. The procedure, abridged: (§4)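 NCI ~60 human tumor cell line one-dose screen covering nine cancer types. Cells were preincubated 24–48 h, then exposed to compound at 10^-5 M for 48 h. SRB protein staining was the endpoint, and growth percent was calculated versus untreated control cells.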

The nature of series [9]: Cytotoxicity against human NCI60 cells assessed as cell growth at 10^-5 M after 48 hrs by sulforhodamine B assay relative to control. In kind it is functional. The settings on record: NCI60, 48 h, read-out: Activity. The procedure, abridged: as §4
The nature of series [10]: Growth inhibition of human HOP62 cells after 48 hrs by sulforhodamine B assay. The series is classed as functional. As to conditions: HOP-62, 48 h. In a few lines:
(§5)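 NCI ~60-cell-line panel with five 10-fold dilutions (10^-4 to 10^-8 M) and 48 h continuous exposure, using an SRB endpoint. Percentage growth was derived from time-zero, control and treated absorbances. […] Values are expressed as > or < when outside the tested range.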

Series [11] concerns U-251. Nature of the series: Growth inhibition of human U251 cells after 48 hrs by sulforhodamine B assay. The series is classed as functional. The settings on record: U-251, 48 h. The procedure, abridged:
as §5

The test system of series [12] is NCI-H460. The series is described as follows: Cytotoxicity against human NCI-H460 cells assessed as cell growth at 10^-4 M after 48 hrs by sulforhodamine B assay relative to control. The settings on record: NCI-H460, 48 h, read-out: Activity. The series is classed as functional. The procedure, abridged: (§6)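 Cells were inoculated and preincubated 24–48 h, then exposed to a single dose of 10^-4 M for 48 h. SRB protein staining was the endpoint, and growth percent was calculated versus untreated controls.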

The nature of series [13]: Cytotoxicity against human SF268 cells assessed as cell growth at 10^-4 M after 48 hrs by sulforhodamine B assay relative to control. As to conditions: SF-268, 48 h, read-out: Activity. In kind it is functional. In a few lines:
as §6

Series [14] in a line: Growth inhibition of human HCT116 cells after 48 hrs by sulforhodamine B assay. In kind it is functional. As to conditions: HCT-116, 48 h. In a few lines: (§7)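 NCI ~60-cell-line panel with five 10-fold dilutions (10^-4 to 10^-8 M) and 48 h continuous exposure, using an SRB endpoint. Percentage growth was derived from time-zero, control and treated absorbances. Values are expressed as > or < when outside the tested range.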

Series [15] has as its system MDA-MB-231. The series is described as follows: Growth inhibition of human MDA-MB-231 cells after 48 hrs by sulforhodamine B assay. In kind it is functional. The settings on record: MDA-MB-231, 48 h. The procedure, abridged:
as §5

Series [16] is described as follows: Growth inhibition of human NCI60 cells after 48 hrs by sulforhodamine B assay. As to conditions: NCI60, 48 h. In kind it is functional. The procedure, abridged: as §7
Series [17] concerns MCF7. The series is described as follows: Cytotoxicity against human MCF7 cells assessed as cell growth at 10^-4 M after 48 hrs by sulforhodamine B assay relative to control. In kind it is functional. The settings on record: MCF7, 48 h, read-out: Activity. The procedure, abridged:
as §6

Series [18] can be described thus: Growth inhibition of human HOP92 cells after 48 hrs by sulforhodamine B assay. The settings on record: HOP-92, 48 h. The series is classed as functional. In a few lines:
as §5

Series [19] is described as follows: Cytotoxicity against human UO31 cells assessed as cell growth at 10^-5 M after 48 hrs by sulforhodamine B assay relative to control. The series is classed as functional. As to conditions: UO-31, 48 h, read-out: Activity. In a few lines: as §4
Series [20] in a line: Cytotoxicity against human RPMI8226 cells assessed as cell growth at 10^-5 M after 48 hrs by sulforhodamine B assay relative to control. The series is classed as functional. The settings on record: RPMI-8226, 48 h, read-out: Activity. The procedure, abridged:
as §4

The subject of series [21] is NCI-H522. The series is described as follows: Cytotoxicity against human NCI-H522 cells assessed as cell growth at 10^-5 M after 48 hrs by sulforhodamine B assay relative to control. In kind it is functional. As to conditions: NCI-H522, 48 h, read-out: Activity. The procedure, abridged:
as §4

Setting [22] is: read-out: LC50 (the source's name).

Take `CC(=C/c1ccccc1)/C=C1\SC(N(C)c2ccc(O)cc2)=NC1=O`: the pIC50 in series [1] was 8.00; in [3], 5.47. The Activity result in [2] and in series [4] was “Dose-dependent effect” in each case. Further, the Emax in series [3] came out at 55%; in series [5], 34%.

For `O=C1N=C(Nc2ccc(Cl)cc2)/C(=C/c2cccs2)S1`, the pIC50 in [1] is 6.24. For the same molecule, in [2], the Activity entry was “Dose-dependent effect”. Besides, the “inhibition (INH)” value in series [6] is reported as “Not Active”. Also, the outcome in series [7] was Active. Moreover, in [5], the Emax worked out at 79%.

For `COc1ccc(-c2nnc(/N=C3\NC(=O)CS3)o2)cc1`, the pIC50 in series [1] is 6.33; in [3], 6.54. The values for the growth at 10 µM in series [8] and in series [9] were 71.9% and 102%, respectively. Further, the Emax in series [3] was determined as 81.8%; in [5] it was 84.6%. Besides, the result in [7] was Active.

For the molecule `NS(=O)(=O)c1ccc(NC2=NC(=O)C(CC(=O)Nc3ccc(Br)cc3)S2)cc1` (racemic), the GI50 is 15.6 µM in [10]; 20.7 µM in series [11]; 21.8 µM in series [14]; 18.5 µM in series [15]; 58.9 µM in [16]; 24.3 µM in [18]. Further, the TGI in series [10] was 31.7 µM; in [11], 44.2 µM; in series [14] it was 43.5 µM; in series [15], 38.2 µM; in series [16] (read-out: pTGI (converted)), 89.1 µM; in [18] it was 58.3 µM. Besides, the CC50 in [10] (setting [22]) is 64.3 µM; in series [14] (setting [22]), 86.7 µM; in [15] (setting [22]) it was 78.6 µM; in [16] (read-out: pLC50 (the source's name) (converted)), 97.7 µM; in series [18] (setting [22]) it was more than 100 µM. In addition, the LC50 (concentration killing 50% of cells) in series [11] was 94.3 µM. Besides, the growth at 100 µM was found to be 88% in [12], 45% in [13] and 24% in series [17].

`Cc1ccc(=O)n(-c2ccccc2)c1` [PIRFENIDONE]: the pIC50 in [1] was 6.15. Moreover, in [6], the “inhibition (INH)” value is given as “Not Active”. Further, the growth at 10 µM in [19] turned out to be 76.9%; in series [20], 76%; in series [9], 96.3%; in series [21] it was 79.8%. Further, the Activity entry in [4] was “Dose-dependent effect”. Also, in [5], the Emax was 78.5%.
